Experiments:
Assay type in all cases: functional
NCI-H460 = experiment: Growth inhibition of human NCI-H460 cells incubated for 48 hrs by sulforhodamine B assay; conditions: NCI-H460, 48 h
Procedure, shortened: (§1)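 NCI-60 screen. Compounds were dosed at five concentrations spanning 10^-4 to 10^-8 M for 48 h at 37 °C. Cells were TCA-fixed, stained with 0.4% SRB and read at 515 nm against time-zero and vehicle controls. GI50 is the concentration giving a 50% reduction in net protein increase.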

[1] = Cytotoxicity against human M9-ENL1 cells assessed as reduction in cell viability by trypan blue staining-based assay
Procedure, shortened: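 M9-ENL1 AML cells (MLL-ENL-transduced human blood cells) plated at 10^6 cells/mL in alpha-MEM with 5% human plasma, 20% FBS, SCF, IL-3, IL-7 and FLT3. Drug diluted from DMSO stock into PBS, final DMSO ≤0.5%. After 24 h exposure, dead cells assessed by trypan blue and by flow cytometry (Annexin V/PI or Annexin V/7-AAD). Viability normalized to vehicle; EC50 from dose-response curves; triplicate.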

RXF 393 = experiment: Growth inhibition of human RXF393 cells incubated for 48 hrs by sulforhodamine B assay; conditions: RXF 393, 48 h; procedure, shortened: as §1
SK-MEL-28 = experiment: Growth inhibition of human SK-MEL-28 cells incubated for 48 hrs by sulforhodamine B assay; conditions: SK-MEL-28, 48 h; procedure, shortened: as §1
OVCAR-5 = experiment: Growth inhibition of human OVCAR5 cells incubated for 48 hrs by sulforhodamine B assay; conditions: OVCAR-5, 48 h; procedure, shortened: as §1
HCT-15 = experiment: Growth inhibition of human HCT15 cells incubated for 48 hrs by sulforhodamine B assay; conditions: HCT-15, 48 h; procedure, shortened: as §1
SW-620 = experiment: Growth inhibition of human SW620 cells incubated for 48 hrs by sulforhodamine B assay; conditions: SW-620, 48 h
Procedure, shortened: (§2)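 NCI-60 screen run at NCI. Cells grown in RPMI medium with 5% FBS and 2 mM L-glutamine, plated at 5,000–40,000 cells/well, and preincubated 24 h at 37 °C. Time-zero plates were TCA-fixed. Compounds came from DMSO stocks and were tested at five concentrations from 10^-4 to 10^-8 M for 48 h. Cells were then TCA-fixed, stained with 0.4% SRB, and OD read at 515 nm. GI50 is the concentration giving a 50% reduction in net protein increase versus control.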

HL-60(TB) = experiment: Growth inhibition of human HL-60(TB) cells incubated for 48 hrs by sulforhodamine B assay; conditions: HL-60, 48 h
Procedure, shortened: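 Performed at NCI's 60-line screen. Cells grown in RPMI with 5% FBS and 2 mM L-glutamine, plated 5,000–40,000 cells/well and incubated 24 h at 37 °C before compound addition. DMSO stocks were diluted in medium with gentamicin, and five concentrations spanning 10^-4 to 10^-8 M were tested. Exposure was 48 h. Cells were fixed with TCA, stained with SRB, and read at 515 nm. GI50 taken from log dose-response curves as 50% reduction in net protein increase versus control.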

NCI-H226 = experiment: Growth inhibition of human NCI-H226 cells incubated for 48 hrs by sulforhodamine B assay; conditions: NCI-H226, 48 h; procedure, shortened: as §1
SF-539 = experiment: Growth inhibition of human SF539 cells incubated for 48 hrs by sulforhodamine B assay; conditions: SF-539, 48 h; procedure, shortened: as §1
OVCAR-8 = experiment: Growth inhibition of human OVCAR8 cells incubated for 48 hrs by sulforhodamine B assay; conditions: OVCAR-8, 48 h; procedure, shortened: as §1
SNB-19 = experiment: Growth inhibition of human SNB19 cells incubated for 48 hrs by sulforhodamine B assay; conditions: SNB-19, 48 h; procedure, shortened: as §2
U-251 = experiment: Growth inhibition of human U251 cells incubated for 48 hrs by sulforhodamine B assay; conditions: U-251, 48 h; procedure, shortened: as §2
CCRF-CEM = experiment: Growth inhibition of human CCRF-CEM cells incubated for 48 hrs by sulforhodamine B assay; procedure, shortened: as §1
NCI-H522 = experiment: Growth inhibition of human NCI-H522 cells incubated for 48 hrs by sulforhodamine B assay; conditions: NCI-H522, 48 h; procedure, shortened: as §1
MCF7 = experiment: Growth inhibition of human MCF7 cells incubated for 48 hrs by sulforhodamine B assay; conditions: MCF7, 48 h; procedure, shortened: as §1
HCT-116 = experiment: Growth inhibition of human HCT116 cells incubated for 48 hrs by sulforhodamine B assay; conditions: HCT-116, 48 h; procedure, shortened: as §1
HOP-92 = experiment: Growth inhibition of human HOP92 cells incubated for 48 hrs by sulforhodamine B assay; conditions: HOP-92, 48 h; procedure, shortened: as §1
MOLT-4 = experiment: Growth inhibition of human MOLT4 cells incubated for 48 hrs by sulforhodamine B assay; conditions: MOLT-4, 48 h; procedure, shortened: as §1
Malme-3M = experiment: Growth inhibition of human MALME-3M cells incubated for 48 hrs by sulforhodamine B assay; procedure, shortened: as §1
KM12 = experiment: Growth inhibition of human KM12 cells incubated for 48 hrs by sulforhodamine B assay; conditions: KM12, 48 h; procedure, shortened: as §1
UO-31 = experiment: Growth inhibition of human UO31 cells incubated for 48 hrs by sulforhodamine B assay; conditions: UO-31, 48 h; procedure, shortened: as §2
UACC-62 = experiment: Growth inhibition of human UACC62 cells incubated for 48 hrs by sulforhodamine B assay; conditions: UACC-62, 48 h; procedure, shortened: as §2
NCI/ADR-RES = experiment: Growth inhibition of human NCI/ADR-RES cells incubated for 48 hrs by sulforhodamine B assay; procedure, shortened: as §1
SF-268 = experiment: Growth inhibition of human SF268 cells incubated for 48 hrs by sulforhodamine B assay; conditions: SF-268, 48 h; procedure, shortened: as §1
A549 = experiment: Growth inhibition of human A549/ATCC cells incubated for 48 hrs by sulforhodamine B assay; conditions: A549, 48 h; procedure, shortened: as §1
SN12C = experiment: Growth inhibition of human SN12C cells incubated for 48 hrs by sulforhodamine B assay; procedure, shortened: as §1
SF-295 = experiment: Growth inhibition of human SF295 cells incubated for 48 hrs by sulforhodamine B assay; conditions: SF-295, 48 h; procedure, shortened: as §1
A498 = experiment: Growth inhibition of human A498 cells incubated for 48 hrs by sulforhodamine B assay; conditions: A498, 48 h; procedure, shortened: as §1
HT-29 = experiment: Growth inhibition of human HT-29 cells incubated for 48 hrs by sulforhodamine B assay; conditions: HT-29, 48 h; procedure, shortened: as §1
SK-OV-3 = experiment: Growth inhibition of human SKOV3 cells incubated for 48 hrs by sulforhodamine B assay; conditions: SK-OV-3, 48 h; procedure, shortened: as §1
UACC-257 = experiment: Growth inhibition of human UACC257 cells incubated for 48 hrs by sulforhodamine B assay; conditions: UACC-257, 48 h; procedure, shortened: as §2
LOX IMVI = experiment: Growth inhibition of human LOXIMVI cells incubated for 48 hrs by sulforhodamine B assay; procedure, shortened: as §1
RPMI-8226 = experiment: Growth inhibition of human RPMI8226 cells incubated for 48 hrs by sulforhodamine B assay; conditions: RPMI-8226, 48 h; procedure, shortened: as §1
NCI-H322M = experiment: Growth inhibition of human NCI-H322M cells incubated for 48 hrs by sulforhodamine B assay; procedure, shortened: as §1
NCI-H23 = experiment: Growth inhibition of human NCI-H23 cells incubated for 48 hrs by sulforhodamine B assay; conditions: NCI-H23, 48 h; procedure, shortened: as §1
HCC 2998 = experiment: Growth inhibition of human HCC2998 cells incubated for 48 hrs by sulforhodamine B assay; conditions: HCC 2998, 48 h; procedure, shortened: as §1

Compound | GI50 (NCI-H460) [µM] | EC50 [1] [µM] | GI50 (RXF 393) [µM] | GI50 (SK-MEL-28) [µM] | GI50 (OVCAR-5) [µM] | GI50 (HCT-15) [µM] | GI50 (SW-620) [µM] | GI50 (HL-60(TB)) [µM] | GI50 (NCI-H226) [µM] | GI50 (SF-539) [µM] | GI50 (OVCAR-8) [µM] | GI50 (SNB-19) [µM] | GI50 (U-251) [µM] | GI50 (CCRF-CEM) [µM] | GI50 (NCI-H522) [µM] | GI50 (MCF7) [µM] | GI50 (HCT-116) [µM] | GI50 (HOP-92) [µM] | GI50 (MOLT-4) [µM] | GI50 (Malme-3M) [µM] | also measured
C=C1C(=O)O[C@@H]2[C@H]3O[C@]3(C)CC/C=C(/COC(=O)c3cc4cc(F)ccc4[nH]3)CC[C@@H]12 | 3.04 | 2.8 | 1.47 | 1.79 | 1.77 | 1.15 | 1.43 | 2.07 | 1.76 | 1.55 | 2.17 | 5.04 | 1.82 | 0.91 | 1.65 | 1.02 | 1.5 | 1.38 | 2.26 | 1.67 | GI50 (KM12): 1.98 µM; GI50 (UO-31): 1.2 µM; GI50 (UACC-62): 1.89 µM; GI50 (NCI/ADR-RES): 1.98 µM; GI50 (SF-268): 1.62 µM; GI50 (A549): 3.08 µM; GI50 (SN12C): 1.85 µM; GI50 (SF-295): 7.1 µM; GI50 (A498): 3.35 µM; GI50 (HT-29): 1.13 µM; GI50 (SK-OV-3): 11.6 µM; GI50 (UACC-257): 2.28 µM; GI50 (LOX IMVI): 1.05 µM; GI50 (RPMI-8226): 2 µM; GI50 (NCI-H322M): 2.69 µM; GI50 (NCI-H23): 1.9 µM; GI50 (HCC 2998): 2.02 µM
C=C1C(=O)O[C@@H]2[C@H]3O[C@]3(C)CC/C=C(/COC(=O)c3c[nH]c4ccccc34)CC[C@@H]12 | 1.1 | 1.9 | 0.19 | 0.36 | 0.4 | 0.25 | 0.23 | 0.27 | 0.44 | 0.26 | 0.28 | 1.3 | 0.61 | 0.05 | 0.19 | 0.26 | 0.19 | 0.16 | 0.28 | 0.32 | GI50 (KM12): 0.47 µM; GI50 (UO-31): 0.16 µM; GI50 (UACC-62): 0.18 µM; GI50 (NCI/ADR-RES): 0.39 µM; GI50 (SF-268): 0.29 µM; GI50 (A549): 1.5 µM; GI50 (SN12C): 0.23 µM; GI50 (SF-295): 1.94 µM; GI50 (A498): 0.26 µM; GI50 (HT-29): 0.24 µM; GI50 (SK-OV-3): 2.24 µM; GI50 (UACC-257): 0.36 µM; GI50 (LOX IMVI): 0.04 µM; GI50 (RPMI-8226): 0.04 µM; GI50 (NCI-H322M): 1.85 µM; GI50 (NCI-H23): 1.63 µM; GI50 (HCC 2998): 0.32 µM
CN(C)CC1C(=O)O[C@@H]2[C@H]3O[C@]3(C)CC/C=C(/COC(=O)c3cc4ccccc4[nH]3)CC[C@@H]12.O=C(O)/C=C/C(=O)O (stereo partly specified) | 5.85 | 2.8 | 1.14 | 2.21 | 2.38 | 0.29 | 1.7 | 0.24 | 1.98 | 2.51 | 1.68 | 11.9 | 2.61 | 0.32 | 1.22 | 0.61 | 0.29 | 1.4 | 1.51 | 2.01 | GI50 (KM12): 2.24 µM; GI50 (UO-31): 0.52 µM; GI50 (UACC-62): 1.65 µM; GI50 (NCI/ADR-RES): 1.42 µM; GI50 (SF-268): 1.48 µM; GI50 (A549): 2.44 µM; GI50 (SN12C): 2.21 µM; GI50 (SF-295): 3.95 µM; GI50 (A498): 13.1 µM; GI50 (HT-29): 0.43 µM; GI50 (SK-OV-3): 2.19 µM; GI50 (UACC-257): 1.47 µM; GI50 (LOX IMVI): 0.17 µM; GI50 (RPMI-8226): 0.28 µM; GI50 (NCI-H322M): 10.8 µM; GI50 (NCI-H23): 1.96 µM; GI50 (HCC 2998): 1.72 µM
